Measurements: paper PMC6287304 (Antiviral Chemistry & Chemotherapy, 2018)
Read-outs that look alike come from different tables or passages of the source.

Columns and labels:
HSV-2 = assay: Virus-induced cytopathicity, HSV-2; format: cell-based, herpes simplex virus type 2; settings: read-out: Antiviral activity EC50 HSV-2
HSV-1 TK– = assay: Virus-induced cytopathicity, TK– HSV-1 KOS ACVr in HEL cells; format: cell-based, herpes simplex virus type 1; settings: read-out: Antiviral activity EC50 HSV-1 TK–
HEL cells [1] = assay: Cytotoxicity, alteration of cell morphology; format: cell-based, human
[2] = Cytostatic activity, inhibition of cell growth; format: cell-based, human; settings: human, HEL cells, Cytotoxicity Cell growth (CC50), Table 3
HSV-1 = assay: Virus-induced cytopathicity, HSV-1; format: cell-based, herpes simplex virus type 1; settings: read-out: Antiviral activity EC50 HSV-1; Table 4; HEL cells
herpesviruses = assay: organism not typed; format: cell-based; settings: for EC50: HEL
Vaccinia virus = assay: microbe, parasite or virus in culture; format: cell-based; settings: for EC50: read-out: Antiviral activity EC50 Vaccinia virus
HCMV DNA pol = biological target: T1, HCMV DNA pol (Human cytomegalovirus, UniProt P08546); assay: DNA polymerase inhibition, HCMV DNA pol; format: biochemical; settings: IC50 HCMV DNA pol dGTP, calf thymus DNA, radiolabeled [3H]dGTP
T1 sequence (P08546 1-1242): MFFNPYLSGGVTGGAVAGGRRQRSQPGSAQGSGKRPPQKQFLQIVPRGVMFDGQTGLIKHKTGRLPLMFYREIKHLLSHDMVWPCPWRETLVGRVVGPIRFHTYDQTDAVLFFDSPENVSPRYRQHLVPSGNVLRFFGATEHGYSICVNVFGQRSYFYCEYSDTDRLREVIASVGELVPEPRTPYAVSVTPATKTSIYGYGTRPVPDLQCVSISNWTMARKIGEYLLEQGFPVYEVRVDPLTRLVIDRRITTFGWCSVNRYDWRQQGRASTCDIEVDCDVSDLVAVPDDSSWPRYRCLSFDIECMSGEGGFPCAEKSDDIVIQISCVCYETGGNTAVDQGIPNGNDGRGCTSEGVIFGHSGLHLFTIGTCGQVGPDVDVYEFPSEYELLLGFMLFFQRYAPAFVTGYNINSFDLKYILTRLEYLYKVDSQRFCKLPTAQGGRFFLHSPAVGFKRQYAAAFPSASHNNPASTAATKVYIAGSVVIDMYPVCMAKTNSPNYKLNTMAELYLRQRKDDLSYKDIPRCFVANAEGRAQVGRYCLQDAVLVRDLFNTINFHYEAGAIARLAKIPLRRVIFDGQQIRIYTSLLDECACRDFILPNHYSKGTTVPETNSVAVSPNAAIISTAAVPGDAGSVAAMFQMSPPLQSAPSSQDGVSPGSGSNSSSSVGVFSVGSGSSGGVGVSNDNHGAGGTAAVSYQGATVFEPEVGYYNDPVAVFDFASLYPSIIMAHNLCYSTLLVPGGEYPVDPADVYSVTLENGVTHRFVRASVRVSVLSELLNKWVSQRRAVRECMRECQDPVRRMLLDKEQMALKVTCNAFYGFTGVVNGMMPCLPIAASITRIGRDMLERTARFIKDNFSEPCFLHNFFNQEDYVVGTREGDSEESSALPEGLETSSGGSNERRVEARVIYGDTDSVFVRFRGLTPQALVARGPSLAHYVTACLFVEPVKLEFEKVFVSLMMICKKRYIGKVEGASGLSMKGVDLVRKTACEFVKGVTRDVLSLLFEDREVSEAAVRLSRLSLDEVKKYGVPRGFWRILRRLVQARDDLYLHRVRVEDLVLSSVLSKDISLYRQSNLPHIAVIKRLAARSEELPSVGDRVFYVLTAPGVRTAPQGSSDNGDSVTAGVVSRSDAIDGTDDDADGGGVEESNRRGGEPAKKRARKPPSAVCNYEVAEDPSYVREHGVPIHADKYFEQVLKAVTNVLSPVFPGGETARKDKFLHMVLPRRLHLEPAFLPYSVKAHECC
In short: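 Recombinant or source enzyme not specified. HCMV DNA polymerase reaction uses activated calf thymus DNA as template/primer, 100 uM of each of three unlabeled dNTPs, and 0.5 uM rate-limiting tritium-labeled dNTP ([3H]dGTP or [3H]dTTP, as competitive substrate). The diphosphate form of the test compound is added in serial dilutions, up to 100 uM.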

HEL cells [3] = assay: Cytostatic activity, inhibition of cell growth; format: cell-based, human
HSV = assay: Antiviral activity against HSV; format: cell-based, herpes simplex virus; settings: HEL
TK– VZV 07-1 strain = format: cell-based, varicella-zoster virus
HSV-1 mutant viruses = format: cell-based, herpes simplex virus type 1; settings: Figure 2
In short: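 HSV-1 TK and DNA polymerase mutants were derived from the reference KOS strain and tested by CPE reduction. Confluent HEL cultures in 96-well plates were infected and incubated with varying test compound concentrations. Cytopathicity was scored once it was complete in untreated infected controls. […] Fold-resistance is EC50 mutant divided by EC50 wild-type KOS. Reference antiherpetic drugs were run alongside.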

HCMV Davis strain = assay: Virus-induced cytopathic effect, HCMV Davis strain in HEL cells; format: cell-based, human cytomegalovirus
TK+ VZV OKA strain = format: cell-based, varicella-zoster virus
HCMV AD-169 strain = assay: Virus-induced cytopathic effect, HCMV AD-169 strain in HEL cells; format: cell-based, human cytomegalovirus
[4] = read-out: EC50 values, replication of HSV-1, HSV-2 and TK-HSV-1 (range)
[5] = read-out: EC50 against VZV, HCMV, HSV-1, HSV-2, and Vaccinia virus (range)

Which EC50 (HSV-2; Human alphaherpesvirus 2, HEL) does the source give for O=c1[nH]c(=O)n([C@H]2C[C@H](O)[C@@H](CO)O2)cc1/C=C/Br [Brivudin, brivudin, reference compound] here?
The EC50 was 112 ± 37 µM.

And the EC50 (HSV-1 TK–)?
Its EC50 is 50 µM.

What about the “Cytotoxicity Cell morphology (MCC)” value (HEL cells [1]; Table 1) of the same molecule?
The value was over 300 μM.

What about the “Cytotoxicity Cell morphology (MCC)” value (HEL cells [1]; Table 2) of the same molecule?
The value was over 250 μM.

And the “Cytotoxicity Cell morphology (MCC)” value (HEL cells [1]; Table 3)?
Its value is at least 300 μM.

What about the CC50 at 3 days [2] of the same molecule?
Its CC50 at 3 days is 168 ± 41 µM.

Which EC50 (HSV-2; Table 4, HEL cells) does the source give for “4,4,5,5,6,6,7,7,8,8,9,9,10,10,11,11,11-Heptadecafluoroundecyl hydrogen ((2–(2,6-dioxo-1,2,3,6-tetrahydro-9H-purin-9-yl)ethoxy)methyl)phosphonate [Compound 19]” here?
Its EC50 is over 100 µM.

What about the EC50 (HSV-1) of the same molecule?
The EC50 was over 100 µM.

And the EC50 (HSV-1 TK–; Table 4, HEL cells)?
Its EC50 is over 100 µM.

And the “anti-herpesvirus activity (in words)” value (herpesviruses)?
Its value is “did not display any potent anti-herpesvirus activity”.

And the EC50 (Vaccinia virus)?
Its EC50 is over 100 µM.

What about the “Cytotoxicity Cell morphology (MCC)” value (HEL cells [1]; Table 3) of the same molecule?
The value was at least 100 μM.

What about the “Cytotoxicity Cell morphology (MCC)” value (HEL cells [1]; Table 4) of the same molecule?
The value was over 100 μM.

With Nc1nc2c(ncn2COCCOP(=O)(O)OP(=O)(O)OP(=O)(O)O)c(=O)[nH]1 [ACV-TP, acyclovir triphosphate] as the molecule, how does the IC50 (HCMV DNA pol) read?
Its IC50 is 0.77 ± 0.04 µM.

Which EC50 (Vaccinia virus; Orthopoxvirus vaccinia, HEL) does the source give for O=c1[nH]c(=O)c2ncn(C[C@@H](CF)OCP(=O)(O)O)c2[nH]1 [Compound 8, (S)-(((1–(2,6-Dioxo-1,2,3,6-tetrahydro-9H-purin-9-yl)-3-fluoropropan-2-yl)oxy)methyl)phosphonic acid] here?
Its EC50 is over 329 µM.

And the “Cytotoxicity Cell morphology (MCC)” value (HEL cells [1]; Table 1)?
The value was over 329 μM.

What does the source list for CCCCCCCCCCCCCCCCOCCCOP(=O)(O)COCCn1cnc2c(=O)[nH]c(=O)[nH]c21 [Compound 18, 3-(Hexadecyloxy)propyl hydrogen ((2–(2,6-dioxo-1,2,3,6-tetrahydro-9H-purin-9-yl)ethoxy)methyl)phosphonate]?
EC50 (Vaccinia virus; Orthopoxvirus vaccinia, HEL): > 100 µM; Cytotoxicity Cell morphology (MCC) (HEL cells [1]; Table 3): 100 μM; Cytotoxicity Cell morphology (MCC) (HEL cells [1]; Table 4): >100 μM; increase in cytostatic activity versus parent compound 4 (HEL cells [3]): 11 fold; EC50 (HSV; read-out: EC50 values against HSV-1 and HSV-2 (range)): 1.8 to 4 µM

Which CC50 at 3 days [2] does the source give for Nc1ccn(C[C@@H](CO)OCP(=O)(O)O)c(=O)n1 [Cidofovir, cidofovir] here?
The CC50 at 3 days was 170 ± 61 µM.

What does the source list for O=c1[nH]c(=O)c2ncn(CCOCP(=O)(O)O)c2[nH]1 [Compound 4, ((2–(2,6-Dioxo-1,2,3,6-tetrahydro-9H-purin-9-yl)ethoxy)methyl)phosphonic acid]?
selectivity index (ratio CC50/EC50) (TK– VZV 07-1 strain): 24; change of EC50 for DNA polymerase mutant viruses (HSV-1 mutant viruses; HSV-1 DNA polymerase mutants, same magnitude as adefovir): increase in the EC50; activity against viruses bearing mutations in the viral TK (HSV-1 mutant viruses; HSV-1 TK mutants): remained active; anti-herpesvirus activity (in words) (herpesviruses): able to inhibit the replication of herpesviruses; EC50 (herpesviruses; read-out: EC50 values against VZV, HCMV, HSV-1, and HSV-2 (range)): 2.6 to 25.6 µM; selectivity index (ratio CC50/EC50) (HCMV Davis strain): 13; Antiviral activity EC50 Vaccinia virus (Vaccinia virus): lacked activity; EC50 (Vaccinia virus; Orthopoxvirus vaccinia, HEL): > 345 µM; Cytotoxicity Cell morphology (MCC) (HEL cells [1]; Table 1): >345 μM; selectivity index (ratio CC50/EC50) (TK+ VZV OKA strain): 42; EC50 (HSV; [4]): 16 to 39 µM; selectivity index (ratio CC50/EC50) (HCMV AD-169 strain): 11

For O=c1nc(NC2CC2)c2ncn(CCOCP(=O)(O)O)c2[nH]1 [Compound 17, ((2–(6-(Cyclopropylamino)-2-oxo-2,3-dihydro-9H-purin-9-yl)ethoxy)methyl)phosphonic acid], which “activity in all assays (in words)” value (herpesviruses) is on record?
The value was “completely inactive in all assays”.

And the EC50 (Vaccinia virus; Orthopoxvirus vaccinia, HEL)?
The EC50 was over 100 µM.

What about the “Cytotoxicity Cell morphology (MCC)” value (HEL cells [1]; Table 3) of the same molecule?
Its value is over 100 μM.

Which results are given for Nc1nc(O)c2ncn(COC(CO)CO)c2n1 [Ganciclovir, ganciclovir, reference compound]?
EC50 (Vaccinia virus; Orthopoxvirus vaccinia, HEL): > 100 µM; Cytotoxicity Cell morphology (MCC) (HEL cells [1]; Table 2): >100 μM; CC50 at 3 days [2]: ≥ 317 µM

For C[C@H](Cn1cnc2c(=O)[nH]c(=O)[nH]c21)OCP(=O)(O)O [Compound 9, (R)-(((1–(2,6-Dioxo-1,2,3,6-tetrahydro-9H-purin-9-yl)propan-2-yl)oxy)methyl)phosphonic acid], which EC50 (Vaccinia virus; Orthopoxvirus vaccinia, HEL) is on record?
Its EC50 is over 100 µM.

What about the “Cytotoxicity Cell morphology (MCC)” value (HEL cells [1]; Table 1) of the same molecule?
The value was over 100 μM.

Which EC50 (Vaccinia virus; Orthopoxvirus vaccinia, HEL) does the source give for O=c1[nH]c(=O)c2ncn(C[C@H](CF)OCP(=O)(O)O)c2[nH]1 [Compound 7, (R)-(((1–(2,6-Dioxo-1,2,3,6-tetrahydro-9H-purin-9-yl)-3-fluoropropan-2-yl)oxy)methyl)phosphonic acid] here?
Its EC50 is over 313 µM.

What about the “Cytotoxicity Cell morphology (MCC)” value (HEL cells [1]; Table 1) of the same molecule?
The value was over 313 μM.

For Nc1nc2c(ncn2COCCO)c(=O)[nH]1 [Acyclovir, acyclovir, reference compound], which EC50 (Vaccinia virus; Orthopoxvirus vaccinia, HEL) is on record?
The EC50 was over 250 µM.

And the “Cytotoxicity Cell morphology (MCC)” value (HEL cells [1]; Table 2)?
The value was over 250 μM.

For O=c1[nH]c(=O)c2ncn(CC(CO)OCP(=O)(O)O)c2[nH]1 (racemic) [Compound 5, (RS)-(((1–(2,6-Dioxo-1,2,3,6-tetrahydro-9H-purin-9-yl)-3-hydroxypropan-2-yl)oxy)methyl)phosphonic acid], which “anti-herpesvirus activity (in words)” value (herpesviruses) is on record?
The value was “able to inhibit the replication of herpesviruses”.

What about the EC50 (herpesviruses; [5]) of the same molecule?
The EC50 was 17 to 43 µM.

What about the EC50 (Vaccinia virus; Orthopoxvirus vaccinia, HEL) of the same molecule?
The EC50 was 39 ± 27 µM.

And the “Cytotoxicity Cell morphology (MCC)” value (HEL cells [1]; Table 1)?
Its value is at least 300 μM.

And the “Cytotoxicity Cell morphology (MCC)” value (HEL cells [1]; Table 2)?
The value was over 100 μM.

And the EC50 (HSV; [4])?
The EC50 was 16 to 39 µM.

Which “anti-herpesvirus activity (in words)” value (herpesviruses) does the source give for O=c1[nH]c(=O)c2ncn(C[C@@H](CO)OCP(=O)(O)O)c2[nH]1 [Compound 6, (S)-(((1–(2,6-Dioxo-1,2,3,6-tetrahydro-9H-purin-9-yl)-3-hydroxypropan-2-yl)oxy)methyl) phosphonic acid] here?
The value was “able to inhibit the replication of herpesviruses”.

What about the EC50 (herpesviruses; [5]) of the same molecule?
The EC50 was 17 to 43 µM.

What about the EC50 (Vaccinia virus; Orthopoxvirus vaccinia, HEL) of the same molecule?
The EC50 was 39 ± 27 µM.

And the “Cytotoxicity Cell morphology (MCC)” value (HEL cells [1]; Table 1)?
Its value is over 300 μM.

And the “Cytotoxicity Cell morphology (MCC)” value (HEL cells [1]; Table 2)?
Its value is over 100 μM.

What about the EC50 (HSV; [4]) of the same molecule?
Its EC50 is 16 to 39 µM.
